Test results published in ChEMBL document CHEMBL4834495, “A Green-Absorbing, Red-Fluorescent Phenalenone-Based Photosensitizer as a Theranostic Agent for Photodynamic Therapy” (ACS Med Chem Lett, 2021).
Blank lines part the entries; values can stand above or below the compound they belong to. Calls of active or inactive are those of the source. No cut-off for these calls is given here.

What was measured:
[1] = Fluorescence property of the compound in DMSO assessed as quantum yield; assay type: physicochemical
[2] = Absorption property of the compound in PBS containing 1% DMSO assessed as maximum absorption wavelength at pH 7.4 by UV-visible spectrophotometric method; assay type: physicochemical; settings: buffer
[3] = Induction of singlet oxygen generation in PBS assessed as singlet oxygen quantum yield at pH 7.4 irradiated with 490 nm LED light by ABDA sensor based UV-Vis spectrometer analysis; assay type: functional
[4] = Induction of singlet oxygen generation in PBS assessed as singlet oxygen quantum yield at pH 7.4 irradiated with 415 nm LED light by ABDA sensor based UV-Vis spectrometer analysis; assay type: functional
[5] = Induction of singlet oxygen generation in DMSO assessed as singlet oxygen quantum yield at pH 7.4 irradiated with 530 nm LED light by ABDA sensor based UV-Vis spectrometer analysis; assay type: functional
[6] = Emission property of the compound in DMSO assessed as maximum emission wavelength; assay type: physicochemical
[7] = Absorption property of the compound in PBS assessed as molar extinction coefficient by absorbance based analysis; assay type: physicochemical; settings: buffer
[8] = Absorption property of the compound in DMSO assessed as maximum absorption wavelength at pH 7.4 by UV-visible spectrophotometric method; assay type: physicochemical
[9] = Solubility of the compound in PBS containing 1% DMSO assessed as aggregate formation by measuring reduction in fluorescence intensity at 2 uM at pH 7.4 by fluorescence analysis; assay type: physicochemical; settings: buffer, pH 7.4, 2 µM
[10] = Solubility of the compound in PBS containing 1% DMSO assessed as aggregate formation by measuring reduction in singlet oxygen formation irradiated with 530 nm LED light by ABDA sensor based UV-Vis spectrometer analysis; assay type: physicochemical; settings: buffer
PANC-1 [11] = test: Induction of ROS production in human PANC-1 cells assessed as increase in green fluorescence intensity at 2 uM incubated for 3 hrs followed by irradiation with 530 nm LED light for 10 mins by DCFH2-DA staining based fluorescence microscopy; assay type: functional, cell-based; settings: time 190.0 min
How it was run: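 PANC-1 cells in reduced-serum Opti-MEM received compound from a DMSO stock (2 μM final) for 3 h, plus the ROS sensor DCFH2-DA. Cells were irradiated at 530 nm for 10 min (11.14 J/cm2). Green DCF fluorescence was imaged by fluorescence microscopy and compared with non-irradiated cells and with single-agent irradiated controls.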

PANC-1 [12] = test: Phototoxicity against human PANC-1 cells assessed as reduction in cell viability incubated for 3 hrs followed by 525 nm green-light irradiation for 15 mins and measured after overnight incubation by MTT assay; assay type: functional, cell-based
How it was run: (§1)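 PANC-1 cells were treated with compound (0–2 μM), then either kept dark or irradiated 15 min under a green-filtered lamp (emission max 525 nm, 16.61 J/cm2). Cells were then cultured 24 h in the dark, and viability was read by standard MTT assay. Data are mean ± SD, n = 9; IC50 was taken from the dose–response.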

PANC-1 [13] = test: Dark toxicity against human PANC-1 cells assessed as reduction in cell viability incubated for 24 hrs by MTT assay; assay type: functional, cell-based; settings: PANC-1, 24 h; how it was run: as §1
PANC-1 [14] = test: Induction of apoptosis in human PANC-1 cells at 0.5 uM incubated for 3 hrs followed by incubation under dark conditions for 30 mins by Annexin V-FITC/PI staining based flow cytometric analysis; assay type: functional, cell-based; settings: time 210.0 min
PANC-1 [15] = test: Antitumor activity against human PANC-1 cell 3D spheroids assessed as reduction in spheroid diameter at 0.063 to 1.5 uM incubated for 3 hrs followed by irradiation with 525 nm green lamp light for 15 mins and measured after 27 hrs by ReadyProbes Blue/Green reagent based cell viability imaging analysis; assay type: functional; settings: dose 0.063-1.5 µM, time 1815.0 min
How it was run: (§2)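 PANC-1 spheroids incubated 3 h with compound (0–1.5 μM), then either kept dark or irradiated 15 min with a green-filtered lamp (emission max 525 nm, 16.61 J/cm2). Diameter and morphology were assessed from bright-field images. Viability was imaged at 10× with the ReadyProbes Blue/Green kit: Hoechst 33342 stains all nuclei blue, and a green nuclear dye stains dead cells.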

PANC-1 [16] = test: Antitumor activity against human PANC-1 cell 3D spheroids assessed as changes in spheroid morphology and density incubated for 3 hrs followed by irradiation with 525 nm green lamp light for 15 mins and measured after 27 hrs by ReadyProbes Blue/Green reagent based cell viability imaging analysis; assay type: functional; settings: dose 0.063-1.5 µM, time 1815.0 min; how it was run: as §2
[17] = Absorption property of the compound in PBS assessed as molar extinction coefficient in presence of BSA by absorbance based analysis; assay type: physicochemical; settings: buffer
[18] = Solubility of the compound in DMEM medium assessed as aggregate formation by measuring reduction in fluorescence intensity at 9 uM by fluorescence analysis; assay type: physicochemical
[19] = Solubility of the compound in Opti-MEM medium assessed as aggregate formation by measuring reduction in fluorescence intensity at 9 uM by fluorescence analysis; assay type: physicochemical
[20] = Photostability of the compound in PBS assessed as absorbance at 546 nm at 2 uM measured upon irradiation with 530 nm LED light in presence of BSA by absorbance based analysis; assay type: physicochemical; settings: buffer
PANC-1 [21] = test: Antitumor activity against human PANC-1 cell 3D spheroids assessed as total spheroid breakage at 1.5 uM incubated for 3 hrs followed by irradiation with 525 nm green lamp light for 15 mins and measured after 27 hrs by ReadyProbes Blue/Green reagent based cell viability imaging analysis; assay type: functional; settings: time 1815.0 min; how it was run: as §2
PANC-1 [22] = test: Antitumor activity against human PANC-1 cell 3D spheroids assessed as spheroid cell death at 0.38 to 1.5 uM incubated for 3 hrs followed by irradiation with 525 nm green lamp light for 15 mins and measured after 27 hrs by Hoechst33342 nuclear staining based analysis; assay type: functional; settings: dose 0.38-1.5 µM, time 1815.0 min; how it was run: as §2
PANC-1 [23] = test: Antitumor activity against human PANC-1 cell 3D spheroids assessed as total spheroid breakage at 0.063 to 1.5 uM incubated for 3 hrs under dark conditions by ReadyProbes Blue/Green reagent based cell viability imaging analysis; assay type: functional; settings: dose 0.063-1.5 µM; how it was run: as §2
PANC-1 [24] = test: Antitumor activity against human PANC-1 cell 3D spheroids assessed as spheroid diameter at 0.063 to 1.5 uM incubated for 3 hrs under dark conditions by ReadyProbes Blue/Green reagent based cell viability imaging analysis; assay type: functional; settings: dose 0.063-1.5 µM; how it was run: as §2
PANC-1 [25] = test: Antitumor activity against human PANC-1 cell 3D spheroids assessed as spheroid cell death at 0.063 to 1.5 uM incubated for 3 hrs under dark conditions by Hoechst33342 staining based analysis; assay type: functional; settings: dose 0.063-1.5 µM; how it was run: as §2
PANC-1 [26] = test: Induction of apoptosis in human PANC-1 cells at 0.5 uM incubated for 3 hrs followed by irradiation with 525 nm green lamp light for 15 mins and measured after 24 hrs by Annexin V-FITC/PI staining based fluorescence microscopy; settings: time 1635.0 min

- Activity [1]: 0.5
SMILES: CCN(CC)c1ccc2c(-c3ccccc3C(=O)O)c3ccc(=[N+](CC)CC)cc-3oc2c1.[Cl-] [RHODAMINE]

- Activity [2]: 485 nm
SMILES: Nc1cc2c3c(c(O)ccc3c1)C(=O)C=C2
- Activity [3]: < 0.01

- Activity [2]: 458 nm
SMILES: Nc1cc2c3c(cccc3c1Br)C(=O)C=C2
- Activity [4]: 0.1

- Activity [2]: 548 nm
- Activity [6]: 597 nm
- Activity [7]: 12736 M⁻¹ cm⁻¹
- Activity [8]: 518 nm
- Activity [1]: 0.26
SMILES: Nc1ccc2c3c(cccc13)C(=O)C=C2
- Activity [5]: < 0.01

- Activity [2]: 418 nm
SMILES: COc1ccc2cccc3c2c1C(=O)C=C3
- Activity [4]: 0.68

SMILES: O=C1OC2(c3ccccc31)c1cc(Br)c(O)c(Br)c1Oc1c2cc(Br)c(O)c1Br
- Activity [3]: 0.57

- Activity [2]: 546 nm
- Activity [6]: 602 nm
- Activity [8]: 525 nm
- solubility [9]: Insoluble
- solubility [10]: Insoluble
- Activity [17]: 12695 M⁻¹ cm⁻¹
- Activity [1]: 0.29
- solubility [18]: Insoluble
- solubility [19]: Insoluble
- Stabilty [20]: Stable
SMILES: Nc1c(Br)cc2c3c(cccc13)C(=O)C(Br)=C2
- Activity [5]: 0.47
- Activity (PANC-1 [11]): Active
- Activity (PANC-1 [12]): Dose-Dependent Effect
- IC50 (PANC-1 [12]; PANC-1, light or radiation study): 166 nM
- IC50 (PANC-1 [13]): > 2000 nM
- Activity (PANC-1 [14]): inactive
- Activity (PANC-1 [15]): Active
- Activity (PANC-1 [16]): Dose-Dependent Effect
- Activity (PANC-1 [21]): Active
- Activity (PANC-1 [22]): Active
- Activity (PANC-1 [23]): inactive
- Activity (PANC-1 [24]): inactive
- Activity (PANC-1 [25]): inactive
- Activity (PANC-1 [26]): Active

- Activity [2]: 439 nm
SMILES: O=C1C=Cc2cccc3ccc(O)c1c23
- Activity [4]: 0.96

- Activity [2]: 427 nm
SMILES: COc1ccc2cccc3c2c1C(=O)C(Br)=C3
- Activity [4]: 0.89

- Activity [7]: 10000 M⁻¹ cm⁻¹
SMILES: O=C1C=Cc2cccc3cccc1c23 [PERINAPHTHENONE]
- Activity [4]: 1

- Activity [2]: 457 nm
SMILES: Nc1cc2c3c(cccc3c1)C(=O)C=C2
- Activity [4]: 0.18
